This note sets out measurements from ChEMBL document CHEMBL1140756, “Synthesis and antiviral activity of new dimeric inhibitors against HIV-1” (Bioorg Med Chem, 2008).

Test [1] has as its system Human immunodeficiency virus 1. As to the kind of experiment: Antiviral activity against efavirenz-resistant HIV1. It counts as functional, organism-based. In short, it runs like this: (§1)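 Acute infection of MT-4 cells (1×10^4 per well) with NNRTI-resistant HIV-1 stocks (K103N+Y181C A17, Y181C N119, efavirenz-selected K103R+V179D+P225H) titrated in C8166 cells by syncytia scoring. Compounds were serially diluted from 100 mM DMSO stocks. Virus input gave full cytopathogenicity at day 4, 37 °C. Read-out was protection of viability by MTT, or p24 immunoassay.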

For a further test, the system named is MT4 (Homo sapiens). In words: Cytotoxicity against mock-infected human MT4 cells by MTT assay. For orientation: Formazan colour is commonly taken as a measure of viable cells.
The subject of test [2] is Human immunodeficiency virus 1. In words: Antiviral activity against HIV1 HTLV-3B. In kind it is functional, organism-based. The conditions noted are these: Human immunodeficiency virus 1, HTLV-3B. In short, it runs like this:
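MT-4 cells (1×10^4 per well) in RPMI 1640 with 10% FCS, exposed to serial compound dilutions (DMSO stocks at 100 mM diluted in medium), then infected with HIV-1 IIIB at an input giving complete cytopathogenicity by day 4. Incubated at 37 °C; viability read by MTT. EC50 = dose giving 50% protection; mean of at least two experiments.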

Test [3] deals with Human immunodeficiency virus 1. In words: Antiviral activity against HIV1 Y181C mutant. In kind it is functional, organism-based. In short, it runs like this:
as §1

Test [4] in a line: Selectivity index, ratio of CC50 for human MT4 cells to EC50 for wild type HIV1. In kind it is functional. In a few lines:
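CC50 from mock-infected MT-4 cells, read by MTT in parallel with the antiviral test, divided by EC50 for 50% protection from HIV-1 IIIB cytopathogenicity (MTT, day 4 input, 37 °C). Both values are means of at least two separate experiments.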

Test [5] has as its system Human immunodeficiency virus 1. As to the kind of experiment: Antiviral activity against HIV1 K103N/Y181C mutant. It counts as functional, organism-based. In a few lines: as §1

As a reminder, the EC50 is the concentration giving half of the maximal effect. By CC50 is commonly meant the concentration that lowers cell viability or growth by half. A higher CC50 goes with better tolerance by the cells. For the compound `C#CCOCn1c(Cc2cc(C)cc(C)c2)c(CC)c(=O)[nH]c1=O`, the EC50 in test [1] was 16 µM; in test [2], 0.003 µM; in test [3], 0.2 µM; in test [5] it was 1.2 µM. The CC50 in the test on MT4 (Homo sapiens) is over 100 µM. Besides, the Ratio CC50/EC50 in test [4] was over 33300.
Regarding `CCc1c(Cc2cc(C)cc(C)c2)n(COCc2ccc(C#C[C@@]3(O)CC[C@@H]4[C@H]5CCC6=CC(=O)CC[C@H]6[C@@H]5CC[C@]43CC)cc2)c(=O)[nH]c1=O`, the EC50 is over 100 µM in test [1], 0.4 µM in test [2], 2.8 µM in test [3] and over 100 µM in test [5]. The compound further came in with a CC50 in the test on MT4 (Homo sapiens) of over 100 µM. For the same compound, the “Ratio CC50/EC50” value in test [4] is over 250.
On to `CCc1c(Cc2cc(C)cc(C)c2)n(COCC#Cc2ccc(C#CCOCn3c(Cc4cc(C)cc(C)c4)c(CC)c(=O)[nH]c3=O)cc2)c(=O)[nH]c1=O`, for which the EC50 in test [1] was over 85 µM; in test [2], 2.8 µM; in test [3], over 85 µM; in test [5], over 85 µM. The CC50 with MT4 (Homo sapiens) amounted to 85 µM. Moreover, the “Ratio CC50/EC50” value in test [4] is 30.
Take `CCc1c(Cc2cc(C)cc(C)c2)n(COCc2cn([C@H]3C[C@H](n4cc(C)c(=O)[nH]c4=O)O[C@@H]3CO)nn2)c(=O)[nH]c1=O`: the half-maximal effective concentration (EC50) was 26 µM in test [1], 8 µM in test [3] and 27 µM in test [5]. The compound further returned a CC50 in the test with MT4 (Homo sapiens) of over 100 µM. The “Ratio CC50/EC50” value in test [4] is over 1250.
For the compound `CC[C@@]12CC[C@H]3C4CCC(=O)C=C4CC[C@@H]3[C@H]1CC[C@]2(O)C#CC#C[C@@]1(O)CC[C@@H]2[C@H]3CCC4=CC(=O)CCC4[C@@H]3CC[C@]21CC` (some centres undefined), the EC50 in test [1], in test [2], in test [3] and in test [5] was over 28 µM throughout. The compound further returned a CC50 with MT4 (Homo sapiens) of 28 µM. Moreover, the “Ratio CC50/EC50” value in test [4] amounted to 1.
As for `CCc1c(Cc2cc(C)cc(C)c2)n(COCC#CC#CCOCn2c(Cc3cc(C)cc(C)c3)c(CC)c(=O)[nH]c2=O)c(=O)[nH]c1=O`, the EC50 is over 9 µM in test [1], 0.5 µM in test [2], over 9 µM in test [3] and over 9 µM in test [5]. Further, the CC50 in the test with MT4 (Homo sapiens) is 9 µM. In addition, the “Ratio CC50/EC50” value in test [4] stood at 18.
In the case of `CCc1c(Cc2cc(C)cc(C)c2)n(COCC#Cc2ccc(I)cc2)c(=O)[nH]c1=O`, the EC50 was over 44 µM in test [1], 0.2 µM in test [2], 10 µM in test [3] and over 44 µM in test [5]. In the test with MT4 (Homo sapiens), this compound gave a CC50 of 44 µM. Besides, the “Ratio CC50/EC50” value in test [4] is 220.
On to `CCc1c(Cc2cc(C)cc(C)c2)n(COCc2ccc(I)cc2)c(=O)[nH]c1=O`, for which the EC50 in test [1] turned out to be 0.8 µM; in test [2] it was 0.007 µM; in test [3], 0.1 µM; in test [5], 0.9 µM. Also, the CC50 in the test with MT4 (Homo sapiens) is 19 µM. The “Ratio CC50/EC50” value in test [4] was determined as 2714.
For `C#CCOCn1c(Cc2ccccc2C)c(CC)c(=O)[nH]c1=O`, the EC50 in test [1] is over 33 µM; in test [2], 0.4 µM; in test [3], over 33 µM; in test [5], over 33 µM. The midpoint of cytotoxicity in the test on MT4 (Homo sapiens), the CC50, lay at 33 µM. Further, in test [4], the “Ratio CC50/EC50” value was determined as 82.
Take `CCc1c(Cc2ccccc2C)n(COCC#CC#CCOCn2c(Cc3ccccc3C)c(CC)c(=O)[nH]c2=O)c(=O)[nH]c1=O`: the EC50 in test [1], in test [2], in test [3] and in test [5] was over 8 µM each time. For the same compound, the CC50 in the test with MT4 (Homo sapiens) is 8 µM. Moreover, the “Ratio CC50/EC50” value in test [4] was found to be 1.
With `CCc1c(Cc2cc(C)cc(C)c2)n(COCC#Cc2ccc(COCn3c(Cc4cc(C)cc(C)c4)c(CC)c(=O)[nH]c3=O)cc2)c(=O)[nH]c1=O`, the EC50 in test [1] is over 16 µM; in test [2] it was 0.3 µM; in test [3], 4 µM; in test [5] it was over 16 µM. This compound also returned a CC50 in the test on MT4 (Homo sapiens) of 16 µM. The “Ratio CC50/EC50” value in test [4] was determined as 53.
For `O=C1Nc2ccc(Cl)cc2[C@@](C#CC2CC2)(C(F)(F)F)O1` [EFAVIRENZ], half-maximal cytotoxicity in the test with MT4 (Homo sapiens) (CC50) was put at 30 µM. Also, the figures for the EC50 in test [3] and in test [5] were 0.008 µM and 0.3 µM, respectively.
For `CCOCn1c(Cc2ccccc2)c(C(C)C)c(=O)[nH]c1=O` [EMIVIRINE], the EC50 in test [1] was 100 µM; in test [2], 0.03 µM; in test [3], 20 µM; in test [5], over 100 µM. Moreover, the CC50 with MT4 (Homo sapiens) was over 100 µM. In addition, in test [4], the “Ratio CC50/EC50” value was over 3333.
